Rev-RRE block: HIV Rev-RRE protein-RNA interaction inhibition. P05866. Rev peptide-RRE RNA binding, FRET. inhibition, % at 8 µM. 0.79% of 97,000 active. AID 704;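 active = inhibition above the screen-wide mean plus 3 SD, cut at about 35% in these data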;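 note: 0% = median DMSO wells and 100% = median Neomycin B control wells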
Target sequence (P05866 whole entry, looked up): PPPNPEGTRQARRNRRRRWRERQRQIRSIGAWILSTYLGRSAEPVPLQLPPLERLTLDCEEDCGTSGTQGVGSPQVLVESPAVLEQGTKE
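Test system: labelled RRE RNA duplex and labelled Rev peptide. Times: 5 min compound–RNA preincubation, then 15 min with peptide, 25 °C. Doses: single-dose 8 µM. Measured by: FRET, excitation 480 nm, emission 540 nm donor and 671 nm acceptor. Measure: % inhibition of FRET ratio versus controls.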
LYP inh 2: blocks human PTPN22 phosphatase activity. recombinant LYP catalytic domain, DiFMUP fluorescence. AID 640. 0.21% of 96,000 active. Q9Y2R2. inhibition, % at 2 µM;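 active = inhibition at 2 µM at or above a set limit, the screen mean plus 3 SD, cut at about 24% in these data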;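 note: 0% = DMSO with enzyme and 100% = enzyme fully blocked by orthovanadate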
PLK1 kinase inh: PLK1 (human) kinase inhibition; P53350; recombinant PLK1 kinase, TR-FRET peptide phosphorylation; inhibition, % at 10 µM; 0.53% of 97,000 active;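 active = inhibition of 50% or more in the single-concentration screen; inactive = inhibition below 50%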;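 note: 0% = DMSO max control and 100% = H-89 dihydrochloride min control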
PLK1 PBD inh: blocks phosphopeptide binding to human Plk1 polo box domain | P53350 | Plk1 PBD phosphopeptide binding, fluorescence polarization | inhibition, %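 (tested at about 20 µM)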 | 0.13% of 97,000 active; in the data active = inhibition above about 34%, passing the limit was not always enough
PLAP activator: human PLAP activation. purified PLAP enzyme, luminescent substrate read-out; stronger effect = higher value. activation fold at 20 µM. 1.2% of 96,000 active; in the data active = activation fold above about 2
LYP act: activators of human LYP (PTPN22) phosphatase; recombinant LYP, DiFMUP fluorescence; 0 = plate median, 100 = signal doubled; activation, % at 2 µM; 0.11% of 96,000 active;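 active = activation at 2 µM above a set limit, the mean plus 5 SD, cut at about 37% in these data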
An asterisk follows results filed as active; [ ] = dose if it differs, or a comment. Shown are actives, neighbours in structure and some others; about 2.7% of the full set was active somewhere.

Screening Cc1ccc(-n2c(O)c(C=NC3CCCCC3N)c(=O)[nH]c2=O)cc1C (centres undefined) returned Rev-RRE block 8, LYP inh 2 6, PLK1 kinase inh -25, PLK1 PBD inh -4, PLAP activator 2.2* and LYP act -9.
For O=C1CCCC2=C1C(c1cccnc1)Nc1ccccc1N2 (centres undefined) the results were Rev-RRE block 1, LYP inh 2 2, PLK1 kinase inh -6, PLK1 PBD inh -25, PLAP activator 0.9 and LYP act -2.
For CN1C(=O)/C(=C\c2ccc(N3CCCCC3)o2)C(=O)NC1=S the results were Rev-RRE block 128*[fluorescence artefact?], LYP inh 2 1, PLK1 kinase inh -55, PLK1 PBD inh -121, PLAP activator 0.4 and LYP act 4.
For CCN1CCN(C(=O)COc2ccc3c(c2)C(=O)CC2(CCN(C(C)=O)CC2)O3)CC1 the results were Rev-RRE block 4, LYP inh 2 -6, PLK1 kinase inh -4, PLK1 PBD inh 2, PLAP activator 2.7* and LYP act 4.
Screening Cc1ccc(OCC(=O)N2CCN(C)CC2)c(Br)c1 returned Rev-RRE block 2, LYP inh 2 -4, PLK1 kinase inh 16, PLK1 PBD inh 6, PLAP activator 1 and LYP act 3.
NC1CCCCC1N=Cc1c(O)n(Cc2ccc(F)cc2)c(=O)[nH]c1=O (centres undefined) was read as Rev-RRE block 2, LYP inh 2 1, PLK1 kinase inh 0, PLK1 PBD inh -11, PLAP activator 2.8* and LYP act -3.
Screening c1ccc2[nH]c(CCNC3CCCCC3)nc2c1 returned Rev-RRE block 9, LYP inh 2 8, PLK1 kinase inh -4, PLK1 PBD inh -13, PLAP activator 2.7* and LYP act -8.
For OC1(CN2CCOCC2)C2CC3CC(C2)CC1C3 (centres undefined) the results were Rev-RRE block 6, LYP inh 2 10, PLK1 kinase inh 1, PLK1 PBD inh 0, PLAP activator 1.1 and LYP act -11.
For COc1ccc(C2SCC(=O)Nc3c2c(=O)[nH]n3C2CCCCCC2)cc1 (centres undefined) the results were Rev-RRE block 7, LYP inh 2 -4, PLK1 kinase inh -6, PLK1 PBD inh -24, PLAP activator 1.1 and LYP act 1.
Screening CCCCCCn1c(=O)c(C(=O)Nc2ccncc2)c(O)c2ccccc21 returned PLAP activator 1.
Screening CN1CCN(CCC(=O)OC2CC3CCC(C2)N3C)CC1 (centres undefined) returned Rev-RRE block 7, LYP inh 2 1, PLK1 kinase inh -8, PLK1 PBD inh -11 and LYP act 0.
O=C1NC(=O)C(=Cc2cn(CCOc3ccc4c(c3)OCO4)c3ccccc23)C(=O)N1 was read as Rev-RRE block 44*, LYP inh 2 26*, PLK1 kinase inh -8, PLK1 PBD inh 1, PLAP activator 0.4 and LYP act -26.
CN1C(=O)/C(=C/c2ccc(N3CCCCCC3)o2)C(=O)NC1=S was read as Rev-RRE block 126*[fluorescence artefact?], LYP inh 2 4, PLK1 kinase inh -42, PLK1 PBD inh -86 and LYP act -3.
For O=C(c1cc(=O)[nH]c2ccc(Br)cc12)N1CCC2(CC1)OCCO2 the results were Rev-RRE block 1, LYP inh 2 10, PLK1 kinase inh -12, PLK1 PBD inh -1, PLAP activator 1.2 and LYP act -11.
Screening Cc1nn(Cc2ccccc2)c(C)c1C(=O)OCC(=O)Nc1ccccc1SCC#N returned Rev-RRE block 61*, LYP inh 2 1, PLK1 kinase inh -6, PLK1 PBD inh -13, PLAP activator 1.7 and LYP act -3.
For COc1ccc(C(=O)CN2CCOCC2)cc1F the results were Rev-RRE block 3, LYP inh 2 -3, PLK1 kinase inh -11, PLK1 PBD inh 6, PLAP activator 1 and LYP act 3.
`N#Cc1c(/N=C/c2c(O)n(Cc3ccco3)c(=O)[nH]c2=O)sc2c1CCCC2` gave Rev-RRE block 40*, LYP inh 2 -32, PLK1 kinase inh -7, PLK1 PBD inh -11, PLAP activator 1.1 and LYP act 30.
`CN(C)CC1CSCCC1(O)c1cccc(Cl)c1` (centres undefined) gave Rev-RRE block 7, LYP inh 2 -2, PLK1 kinase inh 0, PLK1 PBD inh -4 and LYP act 2.
COc1ccc(P2(=O)Nc3ccccc3N2)cc1 was read as Rev-RRE block 61*, LYP inh 2 -15, PLK1 kinase inh 0, PLK1 PBD inh -15, PLAP activator 1 and LYP act 14.
Screening O=C1NC(=S)N(c2ccc(Cl)cc2)C(=O)/C1=C/N1CCN(C(=O)c2ccco2)CC1 returned Rev-RRE block 41*, LYP inh 2 4, PLK1 kinase inh -8, PLK1 PBD inh 11, PLAP activator 1.2 and LYP act 1.
CN(C)c1ccc(C(=O)c2ccc(N(C)C)cc2)cc1 was read as Rev-RRE block 7, LYP inh 2 -7, PLK1 kinase inh 0, PLK1 PBD inh 9, PLAP activator 0.8 and LYP act 5.
Screening O=c1[nH]c(=O)n(Cc2ccco2)c(O)c1C=NCc1cccs1 returned Rev-RRE block 5, LYP inh 2 3, PLK1 kinase inh 3, PLK1 PBD inh -3, PLAP activator 1 and LYP act -2.
Screening CC(Cc1ccccc1)[n+]1cc(/N=C(\[O-])N(C)C)on1 (centres undefined) returned Rev-RRE block -4, LYP inh 2 4, PLK1 kinase inh -3, PLK1 PBD inh -10, PLAP activator 0.9 and LYP act -3.
For CCN(CC)c1ccc(N=Cc2c(O)n(-c3cc(OC)ccc3OC)c(=O)[nH]c2=O)cc1 the results were Rev-RRE block 64*, LYP inh 2 13, PLK1 kinase inh -3, PLK1 PBD inh -53 and LYP act -15.
Screening CCCNC(=O)c1c(N)n(Cc2ccco2)c2nc3ccccc3nc12 returned Rev-RRE block 32, LYP inh 2 -10, PLK1 kinase inh -8, PLK1 PBD inh -26, PLAP activator 1.8 and LYP act 10.
For COc1cc(/C=C2\C(=O)NC(=O)N(c3ccccc3)C2=O)cc(OC)c1O the results were Rev-RRE block 59*, LYP inh 2 16, PLK1 kinase inh -8, PLK1 PBD inh 34, PLAP activator 0.9 and LYP act -14.
CCCC1COC(Cn2cncn2)(c2ccc(Cl)cc2Cl)O1 (centres undefined) was read as Rev-RRE block 7, LYP inh 2 62*, PLK1 kinase inh -9, PLK1 PBD inh 13, PLAP activator 1.3 and LYP act -61.
`O=c1[nH]c(=O)n(CCC2=CCCCC2)c(O)c1C=NCCCn1ccnc1` gave Rev-RRE block 5, LYP inh 2 -3, PLK1 kinase inh -1, PLK1 PBD inh -24, PLAP activator 2.1* and LYP act 3.

Compound activity as filed in PubChem BioAssay.
